Legend:
KB = assay: Cytotoxicity against KB cells; format: functional, cell-based; details: Homo sapiens
Procedure, shortened: (§1)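 Colorimetric cytotoxicity assay after Skehan on KB, BC and vero cell lines. Maximum concentration tested 130 µM. Ellipticine was the positive control. IC50 is reported in µM.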

Vero = assay: Cytotoxicity against vero cells.; format: functional, cell-based; details: Chlorocebus sabaeus; procedure, shortened: as §1
BC [1] = assay: Cytotoxicity against BC cells; format: functional, cell-based; details: Homo sapiens; procedure, shortened: as §1
[2] = Therapeutic index (TI) determined as IC50 of vero cells to that of EC50; format: cell-based; details: plasmodium falciparum, read-out: TI
Plasmodium falciparum = assay: Antimalarial activity against Plasmodium falciparum; format: functional, organism-based
Procedure, shortened: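 P. falciparum K1 (multidrug-resistant), asexual erythrocytic stage kept in continuous in vitro culture; microculture radioisotope method after Desjardins. EC50 is the concentration giving 50% reduction in parasite growth, measured as [3H]hypoxanthine uptake. Artemisinin and dihydroartemisinin served as standards.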

[3] = Cytotoxicity against KB cells.; format: functional, cell-based; details: Homo sapiens; procedure, shortened: as §1
BC [4] = assay: Cytotoxicity against BC cells.; format: functional, cell-based; details: Homo sapiens; procedure, shortened: as §1

| SMILES | IA (KB) | IC50 (Vero) [nM] | IA (BC [1]) | selectivity ratio [2] | EC50 (Plasmodium falciparum) [nM] | IC50 [3] [nM] | IC50 (BC [4]) [nM] |
| --- | --- | --- | --- | --- | --- | --- | --- |
| CCCCC[C@H]1C(=O)O[C@@H]2O[C@]3(C)CC[C@H]4[C@H](C)CC[C@@H]1[C@@]24OO3 | Cytotoxic | > 130000 | Cytotoxic | > 1.5 | 8.9 |  |  |
| CC1CCC2C(CC3(Cc4ccc(F)cc4)C(=O)OC4OC5(C)CCC6C(C)CCC3C46OO5)C(=O)OC3OC4(C)CCC1C32OO4 (configuration not stated) |  | 1100 |  | 4.8 | 2.3 | 7700 | 7400 |
| C[C@@H]1CCC2[C@H](CCCCCC[C@H]3C(=O)O[C@@H]4O[C@@]5(C)CC[C@H]6[C@H](C)CCC3[C@@]46OO5)C(=O)O[C@@H]3O[C@]4(C)CC[C@@H]1C23OO4 (some centres not stated) |  | 10000 |  | 9.5 | 10.5 | 1800 | 1600 |
| CCCC1(CC2C(=O)OC3OC4(C)CCC5C(C)CCC2C35OO4)C(=O)OC2OC3(C)CCC4C(C)CCC1C24OO3 (configuration not stated) | Cytotoxic | > 130000 | Cytotoxic | > 3 | 4.4 |  |  |
| CC1CCC2C(CSCCCSCC3C(=O)OC4OC5(C)CCC6C(C)CCC3C46OO5)C(=O)OC3OC4(C)CCC1C32OO4 (configuration not stated) |  |  |  |  | 13 |  |  |
| C[C@@H]1CC[C@H]2C(CCC(=O)c3ccccc3)C(=O)O[C@@H]3O[C@]4(C)CC[C@@H]1C32OO4 (some centres not stated) | Cytotoxic | > 130000 | Cytotoxic | > 1 | 12.8 |  |  |
| C[C@@H]1CC[C@H]2[C@H](Cc3cccc(F)c3)C(=O)O[C@@H]3O[C@]4(C)CC[C@@H]1[C@]32OO4 |  | > 130000 |  | 7.1 | 18.2 | 44000 | 41000 |
| CCC[C@H]1C(=O)O[C@@H]2O[C@]3(C)CC[C@H]4[C@H](C)CC[C@@H]1[C@@]24OO3 | Cytotoxic | > 130000 | Cytotoxic | > 2.1 | 6.3 |  |  |
| CC1CCC2C(CSCCSCC3C(=O)OC4OC5(C)CCC6C(C)CCC3C46OO5)C(=O)OC3OC4(C)CCC1C32OO4 (configuration not stated) |  |  |  |  | 7.4 |  |  |
| C[C@@H]1CC[C@H]2[C@@H](CCCCc3ccccc3)C(=O)O[C@@H]3O[C@]4(C)CC[C@@H]1[C@]32OO4 |  | 16000 |  | 1.9 | 8.4 | 11000 | 14000 |
| C[C@@H]1CC[C@H]2C(C[C@]3(C)C(=O)O[C@@H]4O[C@]5(C)CC[C@H]6[C@H](C)CC[C@@H]3[C@@]46OO5)C(=O)O[C@@H]3O[C@]4(C)CC[C@@H]1C32OO4 (some centres not stated) |  | 89000 |  | 8.9 | 1 | 23000 | 13000 |
| CC1CCC2C(CSCCCCCSCC3C(=O)OC4OC5(C)CCC6C(C)CCC3C46OO5)C(=O)OC3OC4(C)CCC1C32OO4 (configuration not stated) |  |  |  |  | 12 |  |  |
| CC1CCC2C(CC3(CCCCCCCC4(CC5C(=O)OC6OC7(C)CCC8C(C)CCC5C68OO7)C(=O)OC5OC6(C)CCC7C(C)CCC4C57OO6)C(=O)OC4OC5(C)CCC6C(C)CCC3C46OO5)C(=O)OC3OC4(C)CCC1C32OO4 (configuration not stated) |  | > 42000 |  | > 2.1 | > 20 | 5400 | 9600 |
| CCN(CC)C(=S)SC(CC1C(=O)O[C@@H]2O[C@]3(C)CC[C@H]4[C@H](C)CC[C@@H]1C24OO3)SC(=S)N(CC)CC (some centres not stated) |  | 6600 |  | 3.5 | 1.9 | 2500 | 2400 |
| CCCC[C@@H]1C(=O)O[C@@H]2O[C@]3(C)CC[C@H]4[C@H](C)CC[C@@H]1[C@@]24OO3 |  | > 130000 | Cytotoxic | > 9.4 | 13.8 | 54000 |  |
| CC1CCC2C(CCCCCCC3(CC4C(=O)OC5OC6(C)CCC7C(C)CCC4C57OO6)C(=O)OC4OC5(C)CCC6C(C)CCC3C46OO5)C(=O)OC3OC4(C)CCC1C32OO4 (configuration not stated) |  | 6600 |  | 2.8 | 2.4 | 1700 | 1200 |
| C[C@@H]1CC[C@H]2[C@H](CCCCc3ccccc3)C(=O)O[C@@H]3O[C@]4(C)CC[C@@H]1[C@]32OO4 |  | 13000 |  | 1.3 | 10.3 | 5200 | 5000 |
| C[C@@H]1CC[C@H]2[C@H](CCCCCCC[C@@H]3C(=O)O[C@@H]4O[C@@]5(C)CC[C@H]6[C@H](C)CC[C@@H]3[C@@]46OO5)C(=O)O[C@@H]3O[C@@]4(C)CC[C@@H]1[C@]32OO4 |  | 4900 |  |  | 1.1 | 1100 | 1100 |
| CCCCCC1(CC2C(=O)OC3OC4(C)CCC5C(C)CCC2C35OO4)C(=O)OC2OC3(C)CCC4C(C)CCC1C24OO3 (configuration not stated) |  | 63000 |  | 1.6 | 3.9 | 23000 | 36000 |
| CC1CCC2C(CSCCCCSCC3C(=O)OC4OC5(C)CCC6C(C)CCC3C46OO5)C(=O)OC3OC4(C)CCC1C32OO4 (configuration not stated) |  |  |  |  | 5.7 |  |  |
| C[C@@H]1CCC2[C@H](CCCCCC[C@@H]3C(=O)O[C@@H]4O[C@@]5(C)CC[C@H]6[C@H](C)CCC3[C@@]46OO5)C(=O)O[C@@H]3O[C@]4(C)CC[C@@H]1C23OO4 (some centres not stated) |  | 10000 |  | 7.1 | 1.4 | 2300 | 1600 |
| CCCCCC[C@H]1C(=O)O[C@@H]2O[C@]3(C)CC[C@H]4[C@H](C)CC[C@@H]1[C@@]24OO3 |  | 16000 |  | 1.2 | 12.9 | 6200 | 5700 |
| C[C@@H]1CC[C@H]2[C@H](CCCCCCC[C@H]3C(=O)O[C@@H]4O[C@@]5(C)CC[C@H]6[C@H](C)CC[C@@H]3[C@@]46OO5)C(=O)O[C@@H]3O[C@@]4(C)CC[C@@H]1[C@]32OO4 |  | 2800 |  | 3.1 | 0.91 | 760 | 360 |
| CCCCC[C@@H]1C(=O)O[C@@H]2O[C@]3(C)CC[C@H]4[C@H](C)CC[C@@H]1[C@@]24OO3 |  | 19000 |  | 1.6 | 11.7 | 11000 | 11000 |
| C[C@@H]1CC[C@H]2[C@H](Cc3ccc(F)cc3)C(=O)O[C@@H]3O[C@]4(C)CC[C@@H]1[C@]32OO4 |  | 120000 |  | 9.3 | 12.9 | 35000 | 41000 |
| CC1CCC2C(CC3(CCCCc4ccccc4)C(=O)OC4OC5(C)CCC6C(C)CCC3C46OO5)C(=O)OC3OC4(C)CCC1C32OO4 (configuration not stated) |  | 2400 |  | 7.1 | 3.4 | 5700 | 1200 |
| CCCCCC[C@@H]1C(=O)O[C@@H]2O[C@]3(C)CC[C@H]4[C@H](C)CC[C@@H]1[C@@]24OO3 |  | 14000 |  | 1 | 13.8 | 6200 | 6200 |
| CC1CCC2C(CC3(CCCCCCC4(CC5C(=O)OC6OC7(C)CCC8C(C)CCC5C68OO7)C(=O)OC5OC6(C)CCC7C(C)CCC4C57OO6)C(=O)OC4OC5(C)CCC6C(C)CCC3C46OO5)C(=O)OC3OC4(C)CCC1C32OO4 (configuration not stated) |  | 9200 |  | 1.6 | 5.8 | 2000 | 2800 |
| CC1CCC2C(CC3(Cc4cccc(F)c4)C(=O)OC4OC5(C)CCC6C(C)CCC3C46OO5)C(=O)OC3OC4(C)CCC1C32OO4 (configuration not stated) |  | 5500 |  | 2.6 | 2.1 | 4000 | 3500 |
| CC1CCC2C(CCCCCCCC3(CC4C(=O)OC5OC6(C)CCC7C(C)CCC4C57OO6)C(=O)OC4OC5(C)CCC6C(C)CCC3C46OO5)C(=O)OC3OC4(C)CCC1C32OO4 (configuration not stated) |  | 10000 |  |  | 3.1 | 2800 | 2000 |

Source: ChEMBL document CHEMBL1134326, “C-16 artemisinin derivatives and their antimalarial and cytotoxic activities: syntheses of artemisinin monomers, dimers, trimers, and tetramers by nucleophilic additions to artemisitene” (J Med Chem, 2001)
